One may read the Km as the concentration of substrate that gives half-maximal velocity. The term IC50 denotes the midpoint of a concentration-inhibition curve. Low values mean inhibition by little substance, high ones a need for much substance. For orientation: Ki means a measure of affinity in units of concentration, obtained from inhibition or displacement. A lower Ki goes with higher affinity.

Data on two compounds can be found in PMC3135177 (Organic & biomolecular chemistry, 2010).

For test [1], the target named is T1, SirT1 (Homo sapiens, UniProt Q96EB6).
T1 sequence (Q96EB6 1-747): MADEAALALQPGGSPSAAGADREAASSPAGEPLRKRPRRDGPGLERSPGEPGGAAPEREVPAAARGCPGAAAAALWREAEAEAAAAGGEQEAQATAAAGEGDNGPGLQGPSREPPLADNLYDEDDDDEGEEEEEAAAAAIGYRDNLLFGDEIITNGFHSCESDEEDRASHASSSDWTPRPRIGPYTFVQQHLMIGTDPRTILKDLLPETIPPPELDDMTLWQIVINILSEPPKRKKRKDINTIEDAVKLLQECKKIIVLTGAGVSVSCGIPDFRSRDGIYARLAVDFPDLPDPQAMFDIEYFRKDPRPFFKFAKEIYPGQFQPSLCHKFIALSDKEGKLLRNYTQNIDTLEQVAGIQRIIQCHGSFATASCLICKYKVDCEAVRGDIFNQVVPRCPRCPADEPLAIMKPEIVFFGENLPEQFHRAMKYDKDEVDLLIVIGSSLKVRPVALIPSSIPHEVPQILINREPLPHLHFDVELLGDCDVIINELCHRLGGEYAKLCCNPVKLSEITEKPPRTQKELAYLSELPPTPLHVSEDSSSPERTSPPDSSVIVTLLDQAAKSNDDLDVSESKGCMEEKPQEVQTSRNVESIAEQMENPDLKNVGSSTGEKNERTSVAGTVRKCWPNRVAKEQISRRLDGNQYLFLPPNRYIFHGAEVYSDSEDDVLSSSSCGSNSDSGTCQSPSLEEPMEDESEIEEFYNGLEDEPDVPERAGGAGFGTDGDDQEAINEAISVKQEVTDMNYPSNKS
As to conditions: NAD+ as substrate on SIRT1; cited from earlier work.

A further test addresses T2, Af2Sir2 (Archaeoglobus fulgidus, UniProt O30124).
T2 sequence (O30124 1-253): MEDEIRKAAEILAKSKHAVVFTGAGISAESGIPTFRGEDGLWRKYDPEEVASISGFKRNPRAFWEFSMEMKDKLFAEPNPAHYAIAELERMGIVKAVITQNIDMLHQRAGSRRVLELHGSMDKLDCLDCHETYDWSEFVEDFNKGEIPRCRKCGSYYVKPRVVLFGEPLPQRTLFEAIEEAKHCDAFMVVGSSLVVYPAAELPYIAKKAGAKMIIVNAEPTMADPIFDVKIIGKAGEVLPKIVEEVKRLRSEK
Briefly: Inhibition of sirtuin-catalyzed deacetylation, Af2Sir2. Format: biochemical.

Another test has as its target Yeast Sir2 (Saccharomyces cerevisiae, UniProt P06700). Kind of test: Inhibition of sirtuin-catalyzed deacetylation, yeast Sir2. It is filed as biochemical.
The target of test [2] is T1, SirT1. Briefly: Inhibition of sirtuin-catalyzed deacetylation, SirT1. Format: biochemical. In a few lines:
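Purified SirT1 was incubated with NAD+, the test compound and an acetylated peptide substrate at 37 °C for 30–60 min. Activity was expressed as percent remaining, with uninhibited set at 100%, and plotted against log[test compound] in nM. IC50 came from a fit to v(%) = v(%)I − [v(%)I(10^x)/(10^x + IC50)].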

The next test has as its target T3, SirT2 (Homo sapiens, UniProt Q8IXJ6).
T3 sequence (Q8IXJ6 1-389): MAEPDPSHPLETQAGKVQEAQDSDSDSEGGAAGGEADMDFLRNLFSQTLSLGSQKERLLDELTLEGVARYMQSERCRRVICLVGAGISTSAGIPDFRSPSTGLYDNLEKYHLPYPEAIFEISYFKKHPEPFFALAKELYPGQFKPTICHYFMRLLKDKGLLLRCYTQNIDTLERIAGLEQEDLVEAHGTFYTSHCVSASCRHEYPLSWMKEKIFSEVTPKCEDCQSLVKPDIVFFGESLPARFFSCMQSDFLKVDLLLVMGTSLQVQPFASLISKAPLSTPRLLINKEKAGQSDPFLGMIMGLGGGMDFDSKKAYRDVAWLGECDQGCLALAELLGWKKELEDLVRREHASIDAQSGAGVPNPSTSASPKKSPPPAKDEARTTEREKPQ
Briefly: Inhibition of sirtuin-catalyzed deacetylation, SirT2. Format: biochemical.

Yeast Sir2, sequence (P06700 whole entry): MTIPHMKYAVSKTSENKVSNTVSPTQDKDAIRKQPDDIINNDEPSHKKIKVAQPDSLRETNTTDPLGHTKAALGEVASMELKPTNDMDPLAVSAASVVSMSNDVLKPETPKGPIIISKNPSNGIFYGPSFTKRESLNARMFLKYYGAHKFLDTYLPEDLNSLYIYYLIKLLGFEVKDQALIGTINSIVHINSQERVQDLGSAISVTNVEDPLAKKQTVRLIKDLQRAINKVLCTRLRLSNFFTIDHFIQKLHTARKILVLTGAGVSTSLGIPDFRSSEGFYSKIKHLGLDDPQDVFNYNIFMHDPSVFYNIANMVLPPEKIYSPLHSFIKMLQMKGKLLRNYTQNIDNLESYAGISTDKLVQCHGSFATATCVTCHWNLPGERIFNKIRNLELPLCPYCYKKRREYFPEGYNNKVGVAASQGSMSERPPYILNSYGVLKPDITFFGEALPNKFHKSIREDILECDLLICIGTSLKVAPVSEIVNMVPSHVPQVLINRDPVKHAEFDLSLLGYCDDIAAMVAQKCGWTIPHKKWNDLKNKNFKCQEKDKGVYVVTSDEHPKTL

On to `NC(=O)c1ccc[n+]([C@@H]2O[C@H](COP(=O)([O-])OP(=O)(O)OC[C@H]3O[C@@H](n4cnc5c(N)ncnc54)[C@H](O)[C@@H]3O)[C@@H](O)[C@H]2O)c1` [NAD^+], for which, at SirT1 [1], the Michaelis-Menten constant (Km) is 165 µM.

As for `COC(=O)[C@H](C)NC(=O)[C@H](C)NC(=O)[C@H](CCCCNC(C)=S)NC(=O)c1ccc([N+](=O)[O-])cc1` [compound 1, N^α-4-nitrobenzoyl-N^ε-thioacetyl-lysinyl-alaninyl-alanine methyl ester], the IC50 was 131 ± 26 µM against Af2Sir2, 19.5 ± 5.8 µM against Yeast Sir2, 6.5 ± 1 µM on SirT1 [2] and 13.1 ± 0.54 µM against SirT2. This compound also returned an inhibition constant (Ki) at SirT1 [2] of 0.611 µM.
